Measurements taken from ChEMBL document CHEMBL1149103, “Anticonvulsant activity of phenylmethylenehydantoins: a structure-activity relationship study” (2004).

Assays:
Mus musculus [1] = species on record: Mus musculus; assay: Anticonvulsant activity measured as effective dose required to produce a response score of 2.5 in MES assay on mice; type: functional
In short: (§1)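 Male Swiss albino mice ([…]), pre-screened by passing a 5 min rotorod test. Compound in DMSO given ip, starting at 100 mg/kg, later doses raised or lowered to complete the dose-activity profile. After 30 min, 45 mA ([…]) for 0.2 s via auricular electrodes. Seizure scored 1 (no protection) to 4 (full), averaged over 5-6 mice per dose. Effective dose taken as the dose giving a score of 2.5; log value used for QSAR.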

Mus musculus [2] = species on record: Mus musculus; assay: Anticonvulsant activity expressed as log(1/EDMES(2.5)) in MES assay on mice that responded a score of 2.5; type: functional; in short: as §1

SMILES | EDMES(2.5) (Mus musculus [1]) [mg/kg] | Log 1/EDMES(2.5) (Mus musculus [2])
O=C1NC(=O)/C(=C/C2CCCCC2)N1 | 156 | -2.19
O=C1NC(=O)/C(=C/c2ccccn2)N1 | 141 | -2.15
COc1ccccc1/C=C1\NC(=O)NC1=O | 84 | -1.92
O=C1NC(=O)/C(=C/c2c[nH]c3ccccc23)N1 | >200 | -2.3
O=C1NC(=O)/C(=C/c2cccc([N+](=O)[O-])c2)N1 | >200 | -2.3
O=C1NC(=O)/C(=C/c2cccc(Oc3ccccc3)c2)N1 | >200 | -2.3
O=C1NC(=O)/C(=C/c2ccc(O)cc2)N1 [4-HYDROXYPHENYLMETHYLENE HYDANTOIN] | >200 | -2.3
O=C1NC(=O)/C(=C/c2ccccc2OCc2ccccc2)N1 | >200 | -2.3
O=C1NC(=O)/C(=C\c2c(Cl)cccc2Cl)N1 | 72 | -1.86
CCN(CC)c1ccc(/C=C2\NC(=O)NC2=O)cc1 | >200 | -2.3
CCCOc1ccc(/C=C2\NC(=O)NC2=O)cc1 | 77 | -1.89
O=C1NC(=O)/C(=C/c2ccc(F)cc2)N1 | >200 | -2.3
O=C1NC(=O)/C(=C/c2ccc(Cl)cc2)N1 | >200 | -2.3
CCOc1ccccc1/C=C1\NC(=O)NC1=O | >200 | -2.3
N#Cc1ccc(/C=C2\NC(=O)NC2=O)cc1 | >200 | -2.3
Cc1cc(C)c(/C=C2\NC(=O)NC2=O)cc1C | >200 | -2.3
COc1cccc(/C=C2\NC(=O)NC2=O)c1 | >200 | -2.3
Cc1ccccc1/C=C1\NC(=O)NC1=O | 59 | -1.77
O=C1NC(=O)/C(=C/c2ccc(OCc3ccccc3)cc2)N1 | 157 | -2.2
O=C1NC(=O)/C(=C/c2ccccc2Cl)N1 | 198 | -2.3
O=C1NC(=O)/C(=C/c2cccc3ccccc23)N1 | >200 | -2.3
O=C1NC(=O)/C(=C/c2cccc(C(F)(F)F)c2)N1 | 115 | -2.06
O=C1NC(=O)/C(=C/c2cccc(Br)c2)N1 | 89 | -1.95
O=C1NC(=O)/C(=C/c2ccccc2Br)N1 | >200 | -2.3
CCCCc1ccc(/C=C2\NC(=O)NC2=O)cc1 | 121 | -2.08
COc1ccc(/C=C2\NC(=O)NC2=O)c(OC)c1 | 175 | -2.24
CCOc1ccc(/C=C2\NC(=O)NC2=O)cc1 | 107 | -2.03
O=C1NC(=O)/C(=C/c2ccc3[nH]c4ccccc4c3c2)N1 | >200 | -2.3

SMILES | EDMES(2.5) (Mus musculus [1]) [mg/kg] | Log 1/EDMES(2.5) (Mus musculus [2])
O=C1NC(=O)/C(=C/c2ccc3ccccc3c2)N1 | >200 | -2.3
O=C1NC(=O)/C(=C/c2cccc(F)c2)N1 | 172 | -2.24
O=C1NC(=O)/C(=C/c2ccccc2O)N1 | >200 | -2.3
O=C1NC(=O)C(c2ccccc2)(c2ccccc2)N1 [PHENYTOIN] | 30 | -1.48
CN(C)c1ccc(/C=C2\NC(=O)NC2=O)cc1 | >200 | -2.3
Cc1ccc(/C=C2\NC(=O)NC2=O)c(C)c1 | 39 | -1.59
O=C1NC(=O)/C(=C/c2ccc(C(F)(F)F)cc2)N1 | 64 | -1.81
CCCCOc1ccc(/C=C2\NC(=O)NC2=O)cc1 | >200 | -2.3
O=C1NC(=O)/C(=C/c2ccccc2F)N1 | >200 | -2.3
O=C1NC(=O)/C(=C/c2ccc([N+](=O)[O-])cc2)N1 | >200 | -2.3
O=C1NC(=O)/C(=C/c2ccco2)N1 | 167 | -2.22
O=C1NC(=O)/C(=C/c2ccccc2)N1 | 125 | -2.1
O=C1NC(=O)/C(=C/c2cccc(O)c2)N1 | >200 | -2.3
Cc1cc(C)c(/C=C2/NC(=O)NC2=O)c(C)c1 | 28 | -1.45
O=C1NC(=O)/C(=C/c2ccccc2C(F)(F)F)N1 | >200 | -2.3
O=C1NC(=O)/C(=C/c2ccc(Br)cc2)N1 | >200 | -2.3
COc1ccc(/C=C2\NC(=O)NC2=O)cc1 | >200 | -2.3
CC(C)c1ccc(/C=C2\NC(=O)NC2=O)cc1 | 80 | -1.9
CCc1ccc(/C=C2\NC(=O)NC2=O)cc1 | 74 | -1.87
Cc1cccc(/C=C2\NC(=O)NC2=O)c1 | 74 | -1.87
O=C1NC(=O)/C(=C/c2cccs2)N1 | >200 | -2.3
O=C1NC(=O)/C(=C/c2cccc(Cl)c2)N1 | 82 | -1.91
Cc1ccc(/C=C2\NC(=O)NC2=O)cc1 | >200 | -2.3
O=C1NC(=O)/C(=C/c2ccc(F)c(F)c2)N1 | 121 | -2.08
CC(C)(C)c1ccc(/C=C2\NC(=O)NC2=O)cc1 | >200 | -2.3
O=C1NC(=O)/C(=C/c2ccc(Cl)cc2Cl)N1 | >200 | -2.3
O=C1NC(=O)/C(=C/c2ccc(-c3ccccc3)cc2)N1 | >200 | -2.3
